Experimental data from ChEMBL document CHEMBL1821614, “Synthesis and biological evaluation of novel Mannich bases of 2-arylimidazo[2,1-b]benzothiazoles as potential anti-cancer agents” (Eur J Med Chem, 2011).
Active and inactive are the calls of the source. No cut-off for these calls is given here.

Columns and labels:
[1] = Cytotoxicity against human HEK cells after 24 hrs by MTT assay; format: cell-based; conditions: HEK293, 24 h
HepG2 [2] = test: Cytotoxicity against human HepG2 cells after 24 hrs by MTT assay; format: functional, cell-based; conditions: HepG2, 24 h
Summary of the method: (§1)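 Cells were grown in DMEM with 10% FCS, penicillin and streptomycin at 37 °C under 5% CO2. They were seeded at 10,000 cells/well, left overnight, then treated 24 h. Medium was replaced with fresh medium, MTT was added and plates were held 2 h at 37 °C. Absorbance was read at 570 nm. Single-point runs used 4 µM. Data come from three independent experiments as mean ± S.D.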

MCF7 [3] = test: Cytotoxicity against human MCF7 cells after 24 hrs by MTT assay; format: functional, cell-based; conditions: MCF7, 24 h; summary of the method: as §1
HeLa [4] = test: Cytotoxicity against human HeLa cells after 24 hrs by MTT assay; format: functional, cell-based; summary of the method: as §1
HepG2 [5] = test: Selectivity ratio of IC50 for human HEK cells to IC50 for human HepG2 cells
Summary of the method: (§2)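 Selectivity index was calculated as the MTT IC50 in normal HEK cells divided by the IC50 in the given cancer line.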

MCF7 [6] = test: Selectivity ratio of IC50 for human HEK cells to IC50 for human MCF7 cells; summary of the method: as §2
HeLa [7] = test: Selectivity ratio of IC50 for human HEK cells to IC50 for human HeLa cells; summary of the method: as §2
HepG2 [8] = test: Induction of cell cycle arrest in human HepG2 assessed as accumulation at G0/G1-phase at 4 uM after 24 hrs by propidium iodide staining based FACS analysis; format: functional
Summary of the method: (§3)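 HepG2 cells were seeded at 5 × 10^5 per 60 mm dish and grown 24 h. Compound was added at 4 µM for a further 24 h. Cells were harvested with trypsin-EDTA, fixed in ice-cold 70% ethanol 30 min at 4 °C and treated with RNase A 30 min at 37 °C. They were stained with propidium iodide/citrate/Triton X-100 solution and phase distribution was read by flow cytometry.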

HepG2 [9] = test: Induction of cell cycle arrest in human HepG2 assessed as accumulation at S-phase at 4 uM after 24 hrs by propidium iodide staining based FACS analysis; format: functional; summary of the method: as §3
HepG2 [10] = test: Induction of cell cycle arrest in human HepG2 assessed as accumulation at G2/M-phase at 4 uM after 24 hrs by propidium iodide staining based FACS analysis; format: functional; summary of the method: as §3
HepG2 [11] = test: Cytotoxicity against human HepG2 cells at 4 uM after 24 hrs by MTT assay; format: functional, cell-based; summary of the method: as §1
MCF7 [12] = test: Cytotoxicity against human MCF7 cells at 4 uM after 24 hrs by MTT assay; format: functional, cell-based; summary of the method: as §1
HeLa [13] = test: Cytotoxicity against human HeLa cells at 4 uM after 24 hrs by MTT assay; format: functional, cell-based; summary of the method: as §1
HepG2 [14] = test: Upregulation of Chk2 protein in human HepG2 cells at 4 uM after 24 hrs by Western blot analysis; format: functional, cell-based
Summary of the method: (§4)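 HepG2 cells exposed 24 h to compounds at 4 µM, with an untreated control and a YM-201627 reference. Lysates were resolved at 50 µg protein per lane on 12% SDS-PAGE and transferred to PVDF. Membranes were blocked 2 h at RT in TBST with 5% blocking powder, probed with primary antibody at 4 °C overnight and then HRP secondary (1:2000) 1 h at RT. Detection by chemiluminescence, with β-actin as loading control.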

HepG2 [15] = test: Down regulation of p38 MPAK protein in human HepG2 cells at 4 uM after 24 hrs by Western blot analysis; format: functional, cell-based; summary of the method: as §4
HepG2 [16] = test: Down regulation of phosphorylated JNK protein in human HepG2 cells at 4 uM after 24 hrs by Western blot analysis; format: functional, cell-based; summary of the method: as §4
HepG2 [17] = test: Down regulation of c-jun protein in human HepG2 cells at 4 uM after 24 hrs by Western blot analysis; format: functional, cell-based; summary of the method: as §4
HepG2 [18] = test: Down regulation of […] protein in human HepG2 cells at 4 uM after 24 hrs by Western blot analysis; format: functional, cell-based; summary of the method: as §4
HepG2 [19] = test: Antiproliferative activity against human HepG2 cells assessed as down regulation of NF-kappaB protein at 4 uM after 24 hrs by Western blot analysis; format: functional, cell-based; summary of the method: as §4
HepG2 [20] = test: Down regulation of PKCalpha protein in human HepG2 cells at 4 uM after 24 hrs by Western blot analysis; format: functional, cell-based; summary of the method: as §4
HepG2 [21] = test: Induction of apoptosis in human HepG2 cells assessed as caspase3 activation at 4 uM by fluorimetric analysis; format: functional, cell-based
Summary of the method: (§5)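 HepG2 cells were treated with compound at 4 µM, with an untreated control. Lysates were mixed with 2× reaction buffer containing DTT, caspase-3 substrate was added and the mix was incubated 1 h at 37 °C. Fluorescence was read at ex 400/em 505 nm and expressed as activity relative to the untreated control.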

HepG2 [22] = test: Induction of apoptosis in human HepG2 cells assessed as caspase3 activation at 4 uM by fluorimetric analysis relative to control; format: functional; summary of the method: as §5
HepG2 [23] = test: Induction of cell cycle arrest at G2/M phase in human HepG2 cells assessed as down regulation of cyclin B1 at 4 uM after 24 hrs by Western blot analysis

SMILES | IC50 [1] | IC50 (HepG2 [2]) | IC50 (MCF7 [3]) | IC50 (HeLa [4]) | Ratio IC50 (HepG2 [5]) | Ratio IC50 (MCF7 [6]) | Ratio IC50 (HeLa [7]) | Activity (HepG2 [8]) | Activity (HepG2 [9]) | Activity (HepG2 [10]) | Activity (HepG2 [11]) | Activity (MCF7 [12]) | Activity (HeLa [13]) | further results
Cc1ccc2c(c1)sc1nc(-c3ccccc3)c(CN3CCCC3)n12 | 17.5 µM | 3.6 µM | 3.8 µM | 8.09 µM | 4.86 | 4.6 | 2.163 | 73.97% | 7.13% | 18.95% | Active | Active | Active | –
CCOc1ccc2c(c1)sc1nc(-c3ccccc3)c(CN3CCN(c4ccccn4)CC3)n12 | 16 µM | 2.84 µM | 4.45 µM | 4.36 µM | 5.63 | 3.59 | 3.67 | 55.24% | 13.42% | 31.33% | Active | Active | Active | Activity (HepG2 [14]): Active; Activity (HepG2 [15]): Active; Activity (HepG2 [16]): Active; Activity (HepG2 [17]): Active; Activity (HepG2 [18]): Active; Activity (HepG2 [19]): Active; Activity (HepG2 [20]): Active; Activity (HepG2 [21]): Active; fold change (FC) (HepG2 [22]): 2; Activity (HepG2 [23]): Active
CCN(CC)CCOc1cccc(-c2cn3c(n2)sc2ccccc23)c1.Cl.Cl | 17.5 µM | 2.02 µM | 3.59 µM | 4.3 µM | 8.663 | 4.87 | 4.069 | 64.19% | 13.37% | 22.43% | Active | Active | Active | –
c1ccc(-c2nc3sc4ccccc4n3c2CN2CCCC2)cc1 | 18.5 µM | 3.01 µM | 3.87 µM | 4.65 µM | 6.15 | 4.78 | 3.98 | 60.2% | 10.52% | 29.27% | Active | Active | Active | –
CCOc1ccc2c(c1)sc1nc(-c3ccccc3)c(CN3CCOCC3)n12 | 21 µM | 3.52 µM | 4.2 µM | 5.89 µM | 5.97 | 5 | 3.57 | 73.54% | 5.99% | 20.46% | Active | Active | Active | –
Clc1ccc(-c2nc3sc4ccccc4n3c2CN2CCCC2)cc1 | 21.2 µM | 3.46 µM | 4.07 µM | 4.33 µM | 6.12 | 5.2 | 4.89 | 81.75% | 4.58% | 13.66% | Active | Active | Active | –
CCOc1ccc2c(c1)sc1nc(-c3ccccc3)c(CN3CCCC3)n12 | 18.8 µM | 3.76 µM | 3.76 µM | 4.3 µM | 5 | – | – | 60.12% | 12.64% | 27.23% | Active | Active | Active | –
Cc1ccc2c(c1)sc1nc(-c3ccccc3)c(CN3CCOCC3)n12 | 19 µM | 3.29 µM | 3.8 µM | 7.59 µM | 5.78 | 5 | 2.5 | 70.89% | 8.2% | 20.9% | Active | Active | Active | –
